According to paper PMC10646973 (Biochemistry, 2023):

Legend:
[1] = test system: protein arginine and protein lysine methyltransferases (PRMTs and PKMTs) in HT-29 colorectal cells; test: Protein methylation marks; type: cell-based; conditions: HT-29 cells, 6 days, positive control
In short: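 HT-29 colorectal cells were exposed to the test compound for 6 days. Soluble protein was then extracted and immunoblotted for symmetric dimethylarginine, asymmetric dimethylarginine and trimethyl-lysine marks. The SDMA positive control was a PRMT5-specific inhibitor, and the ADMA positive control was a type I PRMT (PRMT1/4) inhibitor.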

PNMT = conditions: read-out: apparent IC50; cited from earlier work

CC(C)Oc1ccc(-c2c[nH]cc2CN(C)CCN)cc1 [MS023, reference compound]
ADMA (Western blot) [1]: no evidence of ADMA

CC(=O)N1CCC(Nc2cc(C(=O)NC[C@H](O)CN3CCc4ccccc4C3)ncn2)CC1 [GSK3326595, reference compound]
SDMA (Western blot) [1]: no band corresponding to SDMA

NC(=O)c1cccc(C#CCN(CC[C@H](N)C(=O)O)C[C@H]2O[C@@H](n3cnc4c(N)ncnc43)[C@H](O)[C@@H]2O)c1 [LL320]
IC50 (PNMT): > 100 µM
